The record followed here is ChEMBL document CHEMBL4765349, “Design, synthesis and biological evaluation of novel N-sulfonylamidine-based derivatives as c-Met inhibitors via Cu-catalyzed three-component reaction” (Eur J Med Chem, 2020).

SMILES strings stand for the structures.

A short description of series [1]: Toxicity in Balb/c mouse assessed as survival rate at 400 mg/kg, ip measured after 15 days. As to conditions: in vivo, time 15 day. The class given is organism-based. In a few lines:
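Acute toxicity: 8-week-old male BALB/c mice, randomized in groups of n = 10, given a single intraperitoneal injection on day zero (vehicle only, 100, 200, 300 or 400 mg/kg). A further untreated group served as normal control. Survival on day 15 was reported as a percentage.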

Series [2] is described as follows: Half life in Balb/c mouse at 2 mg/kg, iv measured after 24 hrs by LC/MS/MS analysis. The class given is ADME, organism-based. As to conditions: in vivo. In outline: (§1)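 BALB/c mice dosed once orally at 8 mg/kg or intravenously at 2 mg/kg. Plasma concentration followed over time, and Cmax, Tmax, AUC0-∞, elimination half-life, clearance and oral bioavailability were derived from it.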

The target of series [3] is Hepatocyte growth factor receptor (Homo sapiens, UniProt P08581). The series can be described thus: Inhibition of c-MET (unknown origin) using poly (Glu, Tyr)4:1 as substrate in presence of ATP measured after 30 mins by HTRF assay. Background: TR-FRET usually uses a lanthanide donor and a delayed reading to cut background.
Sequence of Hepatocyte growth factor receptor (P08581 whole entry): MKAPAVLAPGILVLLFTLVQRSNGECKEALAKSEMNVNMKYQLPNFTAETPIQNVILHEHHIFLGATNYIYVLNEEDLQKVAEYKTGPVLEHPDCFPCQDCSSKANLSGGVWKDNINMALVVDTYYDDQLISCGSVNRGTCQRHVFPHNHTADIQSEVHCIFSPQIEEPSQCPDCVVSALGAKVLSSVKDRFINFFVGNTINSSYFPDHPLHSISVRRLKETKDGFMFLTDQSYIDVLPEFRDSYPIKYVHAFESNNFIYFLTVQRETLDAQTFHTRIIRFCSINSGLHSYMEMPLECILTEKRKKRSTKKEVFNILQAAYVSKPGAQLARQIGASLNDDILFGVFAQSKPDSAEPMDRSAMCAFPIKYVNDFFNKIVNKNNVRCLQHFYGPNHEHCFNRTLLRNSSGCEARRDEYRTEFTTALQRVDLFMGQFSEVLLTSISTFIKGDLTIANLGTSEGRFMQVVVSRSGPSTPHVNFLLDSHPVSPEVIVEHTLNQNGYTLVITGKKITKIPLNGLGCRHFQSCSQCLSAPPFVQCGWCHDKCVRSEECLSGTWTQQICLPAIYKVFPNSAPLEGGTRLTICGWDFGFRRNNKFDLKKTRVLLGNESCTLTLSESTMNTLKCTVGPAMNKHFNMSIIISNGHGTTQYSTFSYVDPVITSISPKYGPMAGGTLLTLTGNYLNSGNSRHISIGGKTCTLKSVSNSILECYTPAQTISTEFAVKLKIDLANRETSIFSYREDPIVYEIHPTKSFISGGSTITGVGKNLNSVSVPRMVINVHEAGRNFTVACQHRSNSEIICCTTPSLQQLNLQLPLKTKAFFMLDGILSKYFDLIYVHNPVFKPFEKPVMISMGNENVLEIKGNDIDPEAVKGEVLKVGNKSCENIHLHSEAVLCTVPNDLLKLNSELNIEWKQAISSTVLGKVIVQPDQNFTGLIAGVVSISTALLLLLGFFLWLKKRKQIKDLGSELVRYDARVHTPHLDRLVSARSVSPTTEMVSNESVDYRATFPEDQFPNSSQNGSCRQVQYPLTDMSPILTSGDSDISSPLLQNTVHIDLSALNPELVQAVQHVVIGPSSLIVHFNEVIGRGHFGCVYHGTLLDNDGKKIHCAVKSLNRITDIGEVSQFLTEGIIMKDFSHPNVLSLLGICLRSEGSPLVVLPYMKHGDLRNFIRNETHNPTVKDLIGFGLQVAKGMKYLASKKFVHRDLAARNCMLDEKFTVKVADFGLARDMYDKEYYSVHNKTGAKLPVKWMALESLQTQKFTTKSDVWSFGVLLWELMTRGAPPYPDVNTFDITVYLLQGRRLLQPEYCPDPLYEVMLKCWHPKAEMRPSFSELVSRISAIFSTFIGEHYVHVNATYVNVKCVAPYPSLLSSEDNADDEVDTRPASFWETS
Series [4] is described as follows: Selectivity index, ratio of IC50 for human HUVEC cells assessed as inhibition of cell proliferation to IC50 of HT-29 cells assessed as inhibition of cell proliferation. The class given is toxicity. The settings on record: HUVEC cells versus HT-29 cells, read-out: Selectivity Index.
Series [5] in a line: Half life in Balb/c mouse at 8 mg/kg, po measured after 24 hrs by LC/MS/MS analysis. The class given is ADME, organism-based. As to conditions: in vivo. In outline: as §1
A short description of series [6]: Cmax in Balb/c mouse at 2 mg/kg, iv measured after 24 hrs by LC/MS/MS analysis. The class given is ADME, organism-based. More on the design: route intravenous, dose 2 mg/kg, time 24 hrs. The settings on record: in vivo. In a few lines:
as §1

In series [7] the target is T1, Receptor-type tyrosine-protein kinase FLT3 (Homo sapiens, UniProt P36888).
T1 sequence (P36888 whole entry): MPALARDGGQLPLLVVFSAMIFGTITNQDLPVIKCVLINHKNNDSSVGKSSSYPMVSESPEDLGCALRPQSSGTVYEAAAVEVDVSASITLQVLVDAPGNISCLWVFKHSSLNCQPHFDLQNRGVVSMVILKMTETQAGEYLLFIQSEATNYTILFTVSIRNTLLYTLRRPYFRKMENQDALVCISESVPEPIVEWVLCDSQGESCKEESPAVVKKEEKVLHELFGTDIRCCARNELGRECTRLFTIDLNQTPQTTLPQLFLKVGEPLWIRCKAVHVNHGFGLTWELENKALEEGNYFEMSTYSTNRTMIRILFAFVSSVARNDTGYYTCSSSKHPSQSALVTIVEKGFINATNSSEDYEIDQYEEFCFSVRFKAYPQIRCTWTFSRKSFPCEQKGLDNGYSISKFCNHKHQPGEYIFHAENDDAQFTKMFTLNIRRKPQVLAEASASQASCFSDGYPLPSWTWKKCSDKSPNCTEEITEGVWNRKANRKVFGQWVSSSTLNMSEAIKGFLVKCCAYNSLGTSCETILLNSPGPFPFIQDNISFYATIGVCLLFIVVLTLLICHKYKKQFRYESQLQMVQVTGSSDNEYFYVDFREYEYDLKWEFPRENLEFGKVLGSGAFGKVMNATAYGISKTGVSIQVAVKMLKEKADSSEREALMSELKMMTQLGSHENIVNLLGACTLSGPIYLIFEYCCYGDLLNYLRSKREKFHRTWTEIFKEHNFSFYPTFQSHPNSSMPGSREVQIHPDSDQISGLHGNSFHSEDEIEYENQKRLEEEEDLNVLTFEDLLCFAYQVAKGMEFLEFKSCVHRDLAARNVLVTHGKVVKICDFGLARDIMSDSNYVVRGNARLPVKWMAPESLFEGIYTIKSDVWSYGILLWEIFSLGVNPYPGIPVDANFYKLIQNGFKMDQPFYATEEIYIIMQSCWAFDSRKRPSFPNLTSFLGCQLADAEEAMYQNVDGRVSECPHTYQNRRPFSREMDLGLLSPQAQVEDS
The experiment in a line: Inhibition of FLT-3 (unknown origin) using poly (Glu, Tyr)4:1 as substrate in presence of ATP measured after 30 mins by HTRF assay.

Another series has as its system HT-29. The experiment in a line: cells. As to conditions: Homo sapiens, HT-29, 72 h.
Series [8] concerns the target Vascular endothelial growth factor receptor 2 (Homo sapiens, UniProt P35968). The series can be described thus: Inhibition of VEGFR 2 (unknown origin) using poly (Glu, Tyr)4:1 as substrate in presence of ATP measured after 30 mins by HTRF assay.
The next series has as its system MDA-MB-231. The series can be described thus: Cytotoxicity against human MDA-MB-231 cells assessed as inhibition of cell proliferation measured after 72 hrs by MTT assay. The class given is functional, cell-based. As to conditions: MDA-MB-231, 72 h. (In general: Tetrazolium dyes change colour on reduction, which living cells bring about.)

Sequence of Vascular endothelial growth factor receptor 2 (P35968 whole entry): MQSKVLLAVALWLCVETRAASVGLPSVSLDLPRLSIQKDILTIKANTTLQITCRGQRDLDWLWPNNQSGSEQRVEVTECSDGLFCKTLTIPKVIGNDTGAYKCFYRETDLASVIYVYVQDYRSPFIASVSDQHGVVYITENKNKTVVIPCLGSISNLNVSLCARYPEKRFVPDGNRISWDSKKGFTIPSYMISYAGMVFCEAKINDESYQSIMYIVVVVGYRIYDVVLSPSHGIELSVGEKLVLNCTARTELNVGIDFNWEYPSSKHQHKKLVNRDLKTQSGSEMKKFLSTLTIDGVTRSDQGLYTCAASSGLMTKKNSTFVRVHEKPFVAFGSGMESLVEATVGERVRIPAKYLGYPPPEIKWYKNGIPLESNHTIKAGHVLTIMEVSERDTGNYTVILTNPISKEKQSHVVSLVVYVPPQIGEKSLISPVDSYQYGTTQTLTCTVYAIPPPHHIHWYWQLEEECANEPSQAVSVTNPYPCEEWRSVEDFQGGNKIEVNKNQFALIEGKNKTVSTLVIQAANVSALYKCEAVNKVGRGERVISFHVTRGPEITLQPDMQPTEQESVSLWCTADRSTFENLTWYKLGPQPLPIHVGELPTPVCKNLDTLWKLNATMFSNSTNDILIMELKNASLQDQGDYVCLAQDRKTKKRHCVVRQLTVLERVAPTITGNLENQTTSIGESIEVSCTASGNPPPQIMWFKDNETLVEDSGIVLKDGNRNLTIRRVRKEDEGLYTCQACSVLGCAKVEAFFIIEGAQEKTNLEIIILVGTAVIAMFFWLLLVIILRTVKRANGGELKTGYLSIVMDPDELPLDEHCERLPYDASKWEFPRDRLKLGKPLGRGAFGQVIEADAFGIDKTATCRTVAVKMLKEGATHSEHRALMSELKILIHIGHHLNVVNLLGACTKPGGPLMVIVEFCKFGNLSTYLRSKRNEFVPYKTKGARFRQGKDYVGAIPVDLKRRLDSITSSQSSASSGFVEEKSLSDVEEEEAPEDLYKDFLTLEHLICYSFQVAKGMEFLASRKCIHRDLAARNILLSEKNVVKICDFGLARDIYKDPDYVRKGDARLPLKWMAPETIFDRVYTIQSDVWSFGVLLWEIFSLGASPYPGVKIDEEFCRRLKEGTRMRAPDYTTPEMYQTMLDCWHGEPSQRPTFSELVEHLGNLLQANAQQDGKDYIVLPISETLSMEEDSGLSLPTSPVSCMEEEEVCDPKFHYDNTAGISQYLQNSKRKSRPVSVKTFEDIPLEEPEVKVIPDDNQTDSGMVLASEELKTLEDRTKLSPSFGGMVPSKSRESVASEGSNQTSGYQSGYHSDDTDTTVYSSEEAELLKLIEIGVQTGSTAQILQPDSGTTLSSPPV

What is called half-life is how long it takes for the measured level to halve. Broadly, the IC50 is the concentration needed to halve the response being measured. As a reminder, the Cmax is the peak of the concentration-time curve. Regarding `COCC/C(=N\S(=O)(=O)Cc1ccc(Cl)cc1)Nc1ccc(Oc2ccnc3cc(OCCCN4CCOCC4)c(OC)cc23)c(F)c1`, the survival at 360 h in series [1] stood at 50%. Moreover, the half-life in series [2] is 1.8 h; in [5] it was 3.5 h. Further, the half-inhibitory concentration (IC50) in series [3] came to 2.89 nM; in [7], 7.28 nM; in the series on HT-29 it was 320 nM; in [8], 673 nM; in the series on MDA-MB-231 it was 720 nM. Further, in series [4], the selectivity ratio amounted to 4.2. In series [6], the Cmax was determined as 676 ng/mL.
